Assay outcomes deposited in PubChem BioAssay by several laboratories.
Most compounds without a hit are left out; they make up all but 4.6% or so of the library.
APP 5'UTR act: APP 5'UTR luciferase reporter activation. SH-SY5Y APP 5'UTR luciferase reporter, luminescence; zero percent = DMSO vehicle wells. activation, % at 2 µM. actives 1% (n = 190,000). AID 1276;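 active means activation above a set limit, based on mean plus 3 SD of controls, cut at about 140% in these data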
Mdm2 ligase inh: blocks human Mdm2 ubiquitin ligase activity; signal enhancement, % at 5 µM; actives 0.11% (n = 210,000); cell-based MDM2 ubiquitination luciferase reporter, 2 h; 0 = plate control, 100 = twice control, blank-subtracted; Q00987;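 active means signal enhancement of 30% or more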;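 further: luminescence tracks abundance of the self-degrading MDM2-luciferase fusion protein; higher signal means inhibition of MDM2 E3 ligase activity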
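Assay system: stable mammalian line carrying autodegrading MDM2–luciferase fusion reporter; amount: 2000 cells seeded into each well; buffer or medium: DMEM; benchmarks: plate control and blank wells; signal: luciferase luminescence; timing: 2 h compound exposure at 37 °C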
Wee1 stabilizer: inhibitors of human Wee1 degradation | actives 1.2% (n = 220,000) | P30291 | AID 1321 | reporter increase, % at 5 µM | HeLa Luc-Wee1K328M stability, luciferase luminescence; 100% = proteasome inhibitor MG132 effect;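 active means activation above the mean of all tested compounds plus 3 SD, set per screening run, cut at about 8.8% in these data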;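 further: cells exposed to compound for 20 h before luminescence read; 0% = DMSO alone and 100% = MG132 at 30 µM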
Target sequence (P30291 whole entry K328M): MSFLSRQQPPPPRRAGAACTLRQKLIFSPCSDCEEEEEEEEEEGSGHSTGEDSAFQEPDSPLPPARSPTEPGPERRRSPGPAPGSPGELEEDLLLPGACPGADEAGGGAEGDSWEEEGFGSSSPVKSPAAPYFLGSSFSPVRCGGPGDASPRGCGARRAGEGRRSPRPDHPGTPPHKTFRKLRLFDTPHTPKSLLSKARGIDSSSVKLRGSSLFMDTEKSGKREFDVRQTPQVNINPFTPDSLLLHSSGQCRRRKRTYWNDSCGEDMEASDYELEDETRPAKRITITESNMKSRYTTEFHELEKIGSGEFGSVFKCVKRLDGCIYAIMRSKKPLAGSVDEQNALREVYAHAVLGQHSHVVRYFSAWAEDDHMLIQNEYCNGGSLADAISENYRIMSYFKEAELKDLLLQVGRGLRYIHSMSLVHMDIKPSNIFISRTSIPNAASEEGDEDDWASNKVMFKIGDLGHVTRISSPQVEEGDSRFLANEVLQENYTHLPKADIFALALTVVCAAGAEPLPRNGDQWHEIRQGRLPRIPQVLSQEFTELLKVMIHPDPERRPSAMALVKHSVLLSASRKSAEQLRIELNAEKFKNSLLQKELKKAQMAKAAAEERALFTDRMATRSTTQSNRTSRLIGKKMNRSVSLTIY
p97 inhibitor: blocks human p97 ATPase activity | P55072 | recombinant p97 ATPase, Kinase-Glo ATP luminescence, 3 h | inhibition, % at 8 µM | actives 0.42% (n = 220,000) | AID 1481; in the data active means inhibition above about 15%;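 further: 0% = DMSO vehicle and 100% = wells lacking enzyme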
NF-kB expr up: raises NF-kB expression in human neuronal cells | NF-kB reporter expression; active compounds read high | fold change at 12.5 µM | actives 1.6% (n = 190,000); in the data active means fold change above about 3.3
STAT1 act: STAT1 signaling activation; AID 932; activation (% of control), % at 5.5 µM; actives 2.6% (n = 200,000); NIH 3T3 STAT1-luciferase reporter, IFN-gamma, luminescence; 100% = IFN-gamma alone, no compound;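 active means activation above the screen-wide mean activation plus 3 SD, cut at about 130% in these data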;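 further: raw ratio to IFN-gamma control signal so 100% means no change and 0% no light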
STAT1 activ conf: confirmation of STAT1 signaling activators; actives 97% (n = 1,200); NIH 3T3 STAT1-luciferase reporter, IFN-gamma potentiation, luminescence; 100% = IFN-gamma EC80 alone, no compound; shares compounds with STAT1 act; AID 1262; activation (% of control), % at 5.7 µM;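 active means activation above a set limit carried over from the earlier primary STAT1 screen, cut at about 140% in these data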;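 further: simple ratio to median IFN-gamma plus DMSO wells so 0% means no light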
NFkB act STAT1ct: activates NF-kappaB, counter-screen to STAT1 activators; AID 1306; actives 43% (n = 1,200); activation (% of control), % at 5.7 µM; HEK293T NF-kB luciferase reporter, TNF-alpha stimulated, luminescence; 100% = TNF-alpha with vehicle only; shares compounds with STAT1 act;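 active means activation above the mean of solvent-only control wells plus 3 SD, set per campaign, cut at about 130% in these data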;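 further: TNF-alpha given at a submaximal dose yielding about 80% of full reporter signal; values are well signal over median control so 100% means no change and 0% no light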
STAT3 act STAT1c: activates human STAT3, counter-screen to STAT1 activators | shares compounds with STAT1 act | U3A cells STAT3-luciferase reporter, IL-6, luminescence; cells lack STAT1; 100 = IL-6 alone, no compound effect | activation (% of control), % at 5.7 µM | actives 46% (n = 1,200);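 active means activation above the solvent-only control well mean plus 3 SD, set per plate batch, cut at about 110% in these data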;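 further: 0% = no luminescence and 100% = median IL-6 plus DMSO wells; higher means more STAT3 reporter activation so hits are non-selective activators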
* hit, by the source's call; x = no result given.

SMILES	APP 5'UTR act	Mdm2 ligase inh	Wee1 stabilizer	p97 inhibitor	NF-kB expr up	STAT1 act	STAT1 activ conf	NFkB act STAT1ct	STAT3 act STAT1c
Cc1cc(/C=C(\C#N)C(=O)Nc2ccccc2F)c(C)[nH]1	147.1*	-18.2	3.9	5.2	5.5*	171.6*	234.7*	140.8*	116.1*
O=C(NCCCN1CCOCC1)C(=O)N/N=C/c1ccc2c(c1)OCO2	9.0	-6.3	-4.6	1.0	1.5	98.6	x	x	x
COc1ccc(/C=C/C(=O)O)cc1S(=O)(=O)N1CCC(C)CC1	x	-11.2	-0.9	2.5	x	x	x	x	x
Cc1ccccc1NC(=O)/C(C#N)=C\c1ccsc1	-1.2	-0.6	-2.2	5.4	1.18	101.5	x	x	x
CC(C)(C)c1ccc(S(=O)(=O)N2CCN(c3ncccn3)CC2)cc1	7.2	-10.5	2.9	2.5	1.01	100.7	x	x	x
Cc1nnc(SCC(=O)Nc2ccc(-c3nc4ccccc4s3)cc2)s1	157.8*	-55.5	1.9	5.2	5.64*	156.3*	243.0*	109.1	85.6
O=C(Nc1ccc(N2CCN(C(=O)c3ccccc3)CC2)cc1)c1ccc([N+](=O)[O-])o1	-94.3	-5.6	8.6	6.2	0.22	172.8*	91.8	105.3	92.9
O=C(NC1=NCCS1)c1csc2ccccc12	105.2	-36.7	0.4	-2.9	6.84*	152.4*	199.5*	125.6	118.2*
CC(=O)c1cc2c(cc1NC(=O)CCc1ccccc1)OCO2	-2.0	-32.5	1.6	-4.2	1.43	108.1	x	x	x
Cc1ccc2[nH]c(-c3cccc(N)c3)cc2c1	151.5*	-10.0	-2.8	4.7	3.28	183.4*	213.5*	145.5*	104.4
Cc1cc(/C=C(\C#N)C(=O)NCc2cccs2)c(C)n1-c1ccccc1F	114.6	-18.0	-3.8	-1.3	1.18	151.1*	169.0*	130.3	121.4*
CCOc1ccc(NC(=O)c2cccs2)c([N+](=O)[O-])c1	58.2	-34.0	8.2	2.0	3.01	152.1*	189.4*	132.8	105.4
Cc1cc(C)cc(NC(=O)c2ccc([N+](=O)[O-])o2)c1	-70.7	-25.0	-0.5	-2.0	6.07*	161.9*	114.5	115.5	108.5
CC1(C)C(C=C(Cl)Cl)C1C(=O)N1CCN(Cc2ccccc2)CC1 (centres undefined)	-1.4	-14.5	-1.5	-1.0	1.13	97.5	x	x	x
Cc1cc(Oc2ccccc2)nc(N)n1	-4.3	-4.7	-0.2	1.5	1.33	99.6	x	x	x
COC(=O)CSc1nc2cc(C)ccc2cc1C#N	137.8*	-16.1	-2.5	-4.5	6.29*	156.4*	224.3*	141.6*	105.9
CCS(=O)(=O)N1Cc2ccccc2CC1C(=O)Nc1ccc(C)cc1 (centres undefined)	16.2	x	0.6	1.0	1.83	102.9	x	x	x
CC(=O)c1ccc(NC(=O)c2ccc(C)c(Br)c2)cc1	203.0*	-6.2	4.3	2.4	3.98*	156.1*	197.6*	139.9*	101.3
COc1ccc2[nH]cc(/C=C/C(=O)c3ccccc3)c2c1	x	-4.0	0.3	10.4	x	x	x	x	x
Cc1cc(C(=O)CSc2ncccn2)c(C)n1-c1cccc(F)c1	162.2*	-22.8	0.2	-1.4	3.28	172.4*	191.3*	126.4	111.5*
COc1ccc(N/C=C/C(=O)c2ccc(C)cc2)c([N+](=O)[O-])c1	130.5	x	-2.1	-0.5	x	152.9*	218.1*	120.8	98.8
COc1cc(CC(CC(=O)O)CC(C)OCc2ccccc2)cc(OC)c1 (centres undefined)	6.1	-7.6	-1.3	-11.8	0.92	99.8	x	x	x
COC(=O)c1cc(C(=O)c2ccc(C(C)(C)C)cc2)c[nH]1	37.2	-4.2	1.3	-1.4	2.04	119.7	x	x	x
COc1ccc(-c2ccn(-c3cccc(F)n3)n2)cc1	138.3*	-15.7	-2.0	1.9	0.87	153.8*	177.8*	132.5	122.3*
COc1ccc(S(=O)(=O)N2CCCCC2)cc1NC(=O)CSc1ncnc2ccccc12	14.0	-14.1	-2.7	0.0	1	96.8	x	x	x
SMILES	APP 5'UTR act	Mdm2 ligase inh	Wee1 stabilizer	p97 inhibitor	NF-kB expr up	STAT1 act	STAT1 activ conf	NFkB act STAT1ct	STAT3 act STAT1c
CC(=Nc1ccc(C)cc1)c1sc2ccccc2c1O	196.8*	-5.7	8.1	1.4	4.79*	153.9*	247.9*	103.7	88.0
CC(C)C(=O)N1CCN(c2ccc(NC(=O)c3ccc([N+](=O)[O-])o3)cc2Cl)CC1	-96.1	-5.4	6.2	-3.1	0.15	153.4*	105.3	104.9	111.0*
O=C(NC(=S)Nc1ccc2c(c1)OCCO2)c1ccco1	x	-29.1	0.2	2.4	x	x	x	x	x
Cc1cccc(C(=O)n2c(=S)nc3ccccn32)c1	121.5	-34.3	5.7	-3.0	4.36*	192.5*	430.3*	184.9*	127.3*
COc1cnc(SC)nc1Nc1ccc(C#N)cc1	x	x	3.0	7.1	x	x	x	x	x
Cc1cccc(NC(=O)CCCn2c(=S)[nH]c3ccccc3c2=O)c1	7.0	-7.3	3.3	4.6	1.39	91.8	x	x	x
Cc1ccc(N2C(=O)c3ccccc3C2=O)cc1C	13.4	x	-2.0	0.8	1.89	123.7	x	x	x
C(=N\N=C\c1ccccc1)/c1ccccc1	36.4	-16.8	0.0	1.1	0.98	158.1*	186.2*	145.1*	103.4
O=C(Nc1nc2ccccc2[nH]1)c1cccc([N+](=O)[O-])c1	112.8	-11.3	2.0	3.5	x	156.5*	168.6*	124.7	119.6*
COc1ccccc1NC(=O)CSc1nnc(-c2ccncc2)o1	17.8	4.4	-1.0	0.9	1.09	106.1	x	x	x
Cc1cc(N)nc2nc(C(F)(F)F)nn12	9.2	-24.5	-2.4	0.0	1.28	105.5	x	x	x
CCOC(=O)c1ccc(Nc2cnc3ccccc3n2)cc1	135.8*	-20.5	-1.2	-1.7	5*	171.0*	194.2*	139.2*	113.6*
CN(C)N1C(N)=C(C#N)C(c2cccnc2)C2=C1CCCC2=O (centres undefined)	-1.2	2.3	-1.2	7.5	1	104.8	x	x	x
Cc1ccc(Nc2nc3ccccc3s2)cc1	115.2	-19.5	7.9	2.2	1.33	192.2*	258.7*	137.0*	107.8
